According to ChEMBL document CHEMBL5252523, “Searching for New Leads for Tuberculosis: Design, Synthesis, and Biological Evaluation of Novel 2-Quinolin-4-yloxyacetamides” (J Med Chem, 2016):
Values after ≈ are worked out from the molar mass of the structure shown.

How the values were obtained:
[1] = Chromatographic hydrophobicity index, log D of the compound in phosphate buffer at pH 7.4 by UV-HPLC analysis; format: physicochemical
[2] = Artificial membrane permeability of the compound incubated for 3 hrs by HPLC analysis; format: ADME; details: PAMPA, read-out: permeability
[3] = system: Mycobacterium tuberculosis; assay: Antimycobacterial activity against Mycobacterium tuberculosis H37Rv ATCC 25618 assessed as inhibition of microbial growth incubated for 6 days by resazurin based assay; format: functional; details: H37Rv ATCC 25618, 144 h, time 6 day
Outline: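 Ten two-fold dilutions made in neat DMSO, tested in Middlebrook 7H9 with the H37Rv inoculum. Controls: isoniazid from 4 μg/ml as positive control; rifampicin 1 μM as no-growth control. Plates sat sealed at 37 °C without shaking for 6 days.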

[4] = Cytotoxicity against human HepG2 cells assessed as cell growth inhibition incubated for 48 hrs by CellTiter-Glo reagent based analysis; format: toxicity
Outline: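 HepG2 cells kept in Eagle's MEM with 10% heat-inactivated FBS, 1% NEAA and penicillin/streptomycin, seeded at ~3000 cells/well onto pre-dispensed compound. Incubation was 48 h at 37 °C, 5% CO2. Plates were equilibrated to room temperature, CellTiter-Glo was added, and ATP luminescence was read after 10 min as the viability read-out.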

[5] = Kinetic aqueous solubility of compound in phosphate buffer at pH 7.4 incubated for 1 hrs by CLND assay; format: physicochemical; details: read-out: Kinetic_solubility

SMILES | chromatographic logD [1] | Papp at 3 h [2] | MIC [3] | IC50 at 48 h [4] | solubility kinetic at 1 h [5]
COc1ccc2nc(C)cc(OCC(=O)Nc3ccccc3)c2c1 | 4.28 | 37 ×10⁻⁶ cm/s | 2 µM | 39.8 µM | 63 µM (≈ 20.3 µg/mL)
COc1cccc(NC(=O)COc2cc(C)nc3ccc(OC)cc23)c1 | 4.49 | 47 ×10⁻⁶ cm/s | 6.4 µM | > 100 µM | 35 µM (≈ 12.3 µg/mL)
COc1ccc2nc(C)cc(NC(=O)C(=O)Nc3cc(C)cc(C)c3)c2c1 | 6.47 | – | > 125 µM | > 100 µM | 10 µM (≈ 3.63 µg/mL)
COc1cc2nc(C)cc(OCC(=O)Nc3cc(C)cc(C)c3)c2cc1OC | 4.84 | 60.5 ×10⁻⁶ cm/s | > 250 µM | 10 µM | –
COc1ccc2nc(C)c(NC(=O)C(=O)Nc3cc(C)cc(C)c3)c(O)c2c1 | 3.76 | – | > 125 µM | > 100 µM | 10 µM (≈ 3.79 µg/mL)
COc1ccc2nc(C)cc(OCc3nc4ccccc4[nH]3)c2c1 | 3.59 | – | 16 µM | > 100 µM | 13 µM (≈ 4.15 µg/mL)
COc1ccc2nc(C)cc(OCc3ccc4ccccc4n3)c2c1 | 5.48 | 47 ×10⁻⁶ cm/s | 32 µM | 31.6 µM | 21 µM (≈ 6.94 µg/mL)
COc1ccc2nc(C)cc(OCC(=O)Nc3ccc(Cl)c(C(F)(F)F)c3)c2c1 | 6.22 | – | 47 µM | 79.4 µM | 17 µM (≈ 7.22 µg/mL)
COc1ccc2nc(C)cc(OCC(=O)Nc3cc(C)c(OC)c(C)c3)c2c1 | 4.99 | 32 ×10⁻⁶ cm/s | 1 µM | 7.94 µM | 17 µM (≈ 6.47 µg/mL)
COc1ccc2nc(C)cc(OCC(=O)Nc3c(C)cccc3C)c2c1 | 4.55 | 63 ×10⁻⁶ cm/s | 125 µM | > 100 µM | 112 µM (≈ 39.2 µg/mL)
COc1ccc2nc(C)cc(OC(C(=O)Nc3cc(C)cc(C)c3)c3ccccc3)c2c1 (stereo not given) | 7.13 | < 3 ×10⁻⁶ cm/s | > 125 µM | > 100 µM | 2 µM (≈ 0.853 µg/mL)
Cc1cc(C)cc(NC(=O)COc2cc(C)nc3ccc(C(F)(F)F)cc23)c1 | 6.67 | < 3 ×10⁻⁶ cm/s | > 250 µM | > 100 µM | 10 µM (≈ 3.88 µg/mL)
Cc1cc(C)cc(NC(=O)COc2cc(C(F)(F)F)nc3cc4c(cc23)OCO4)c1 | 6.73 | < 3 ×10⁻⁶ cm/s | > 250 µM | > 100 µM | < 1 µM
COc1ccc2nc(C)cc(OCC(=O)Nc3ccc(Br)c(C)c3)c2c1 | 5.95 | – | 3.9 µM | 15.8 µM | < 1 µM
COc1ccc2nc(C)cc(NCC(=O)Nc3cc(C)cc(C)c3)c2c1 | 3.59 | 31 ×10⁻⁶ cm/s | 47 µM | 6.31 µM | 204 µM (≈ 71.3 µg/mL)
Cc1cc(C)cc(NC(=O)COc2cc(C(F)(F)F)nc3ccc(OC(F)(F)F)cc23)c1 | 7.96 | < 0.3 ×10⁻⁶ cm/s | > 250 µM | > 100 µM | 34 µM (≈ 15.6 µg/mL)
Cc1cc(C)cc(NC(=O)COc2cc(C)nc3ccc(OC(F)(F)F)cc23)c1 | 6.79 | < 3 ×10⁻⁶ cm/s | > 250 µM | > 100 µM | –
Cc1cc(C)cc(NC(=O)COc2cc(C)nc3ccc(F)cc23)c1 | 5.79 | 31 ×10⁻⁶ cm/s | 15.6 µM | 63.1 µM | 28 µM (≈ 9.47 µg/mL)

SMILES | chromatographic logD [1] | Papp at 3 h [2] | MIC [3] | IC50 at 48 h [4] | solubility kinetic at 1 h [5]
COc1ccc2nc(C(F)(F)F)cc(OCC(=O)Nc3cc(C)cc(C)c3)c2c1 | 7.02 | < 1 ×10⁻⁶ cm/s | > 250 µM | > 100 µM | 15 µM (≈ 6.07 µg/mL)
COc1ccc2c(OCC(=O)Nc3cc(C)cc(C)c3)cc(C)nc2c1 | 5.59 | – | > 250 µM | 50.1 µM | –
CSc1ccc2nc(C)cc(OCC(=O)Nc3cc(C)cc(C)c3)c2c1 | 6.42 | – | > 125 µM | > 100 µM | 3 µM (≈ 1.1 µg/mL)
CCCc1cc(OCC(=O)Nc2cc(C)cc(C)c2)c2cc(OC)ccc2n1 | 6.44 | – | > 250 µM | 12.6 µM | 12 µM (≈ 4.54 µg/mL)
Cc1cc(C)cc(NC(=O)COc2cc(C(F)(F)F)nc3c(C(F)(F)F)cccc23)c1 | 7.73 | < 1 ×10⁻⁶ cm/s | > 250 µM | > 100 µM | < 1 µM
COc1ccc2nc(C)cc(OCC(=O)Nc3cc(OC)c(OC)c(OC)c3)c2c1 | 3.95 | 62 ×10⁻⁶ cm/s | 62 µM | > 100 µM | 34 µM (≈ 14 µg/mL)
Cc1cc(C)cc(NC(=O)COc2cc(C)nc3ccc(OCc4ccccc4)cc23)c1 | 7.03 | < 1 ×10⁻⁶ cm/s | > 250 µM | > 100 µM | < 1 µM
CCOc1ccc2nc(C(F)(F)F)cc(OCC(=O)Nc3cc(C)cc(C)c3)c2c1 | 7.55 | < 0.3 ×10⁻⁶ cm/s | > 250 µM | > 100 µM | < 1 µM
COc1ccc2nc(C)cc(OC3CCN(c4ccccc4)C3=O)c2c1 (stereo not given) | 4.99 | 55 ×10⁻⁶ cm/s | 125 µM | 100 µM | 215 µM (≈ 74.9 µg/mL)
COc1ccc2nc(C)cc(OCC(=O)Nc3cc(OC)c(Cl)cc3OC)c2c1 | 5.8 | – | > 125 µM | > 100 µM | 3 µM (≈ 1.25 µg/mL)
COc1ccc2nc(C)cc(OC(C)C(=O)Nc3cc(C)cc(C)c3)c2c1 (stereo not given) | 5.76 | 32 ×10⁻⁶ cm/s | 125 µM | 39.8 µM | 61 µM (≈ 22.2 µg/mL)
Cc1cc(C)cc(NC(=O)COc2cc(C)nc3ccccc23)c1 | 5.39 | 37 ×10⁻⁶ cm/s | 24 µM | > 100 µM | 55 µM (≈ 17.6 µg/mL)
COc1ccc2nc(C)cc(OCC(=O)NCc3cc(C)cc(C)c3)c2c1 | 5.25 | < 0.3 ×10⁻⁶ cm/s | 31 µM | > 100 µM | 92 µM (≈ 33.5 µg/mL)
COc1ccc2nc(C)c3nc(C(=S)Nc4cc(C)cc(C)c4)sc3c2c1 | – | < 3 ×10⁻⁶ cm/s | > 125 µM | > 100 µM | 35 µM (≈ 13.8 µg/mL)
COc1ccc2nc(C)cc(OCC(=O)Nc3ccc(Cl)c(OC)c3)c2c1 | 5.09 | 57 ×10⁻⁶ cm/s | > 125 µM | > 100 µM | 13 µM (≈ 5.03 µg/mL)
CCOc1ccc2nc(C)cc(OCC(=O)Nc3cc(C)cc(C)c3)c2c1 | 5.98 | < 3 ×10⁻⁶ cm/s | > 250 µM | > 100 µM | –
CCC(Oc1cc(C)nc2ccc(OC)cc12)C(=O)Nc1cc(C)cc(C)c1 (stereo not given) | 6.28 | 39 ×10⁻⁶ cm/s | > 250 µM | 79.4 µM | 123 µM (≈ 46.6 µg/mL)
Cc1cc(C)cc(NC(=O)COc2cc(C)nc3ccc(Cl)cc23)c1 | 6.38 | – | 40 µM | > 100 µM | 8 µM (≈ 2.84 µg/mL)
